Source: ChEMBL document CHEMBL1127652, “An enantiospecific synthesis of the human cytomegalovirus antiviral agent [(R)-3-((2-amino-1,6-dihydro-6-oxo-9H-purin-9-yl)methoxy)-4- hydroxybutyl]phosphonic acid” (J Med Chem, 1994)

How the values were obtained:
[1] = In vitro toxicity against colony forming unit granulocyte macrophage (CFU-GM); format: cell-based; details: human
[2] = In vitro toxicity against burst forming unit erythroid (BFU-E); details: human, burst forming unit erythroid (BFU-E) progenitor cells
MRC5 = assay: In vitro antiviral activity against Human cytomegalovirus (HCMV)strain AD169 in MRC-5 lung fibroblasts using a DNA-hybridization assay; format: functional, cell-based
How it was run: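 HCMV strain AD169 grown in MRC-5 human lung fibroblasts; viral DNA read out by DNA hybridization. Each drug concentration tested in triplicate. IC50 derived by probit linear regression, and reported values span 7 to 12 independent experiments with standard errors.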

IM-9 = assay: The compound is evaluated for toxicity in IM-9 cells; format: cell-based; details: Homo sapiens
CCRF-CEM = assay: The compound is evaluated for toxicity in CEM cells; format: cell-based; details: Homo sapiens
MOLT-4 = assay: The compound is evaluated for toxicity in MOLT-4 cells; format: cell-based; details: Homo sapiens

| SMILES | IC50 [1] [µM] | IC50 [2] [µM] | IC50 (MRC5) [µM] | IC50 (IM-9) [µM] | IC50 (CCRF-CEM) [µM] | IC50 (MOLT-4) [µM] |
| --- | --- | --- | --- | --- | --- | --- |
| Nc1nc(O)c2ncn(COC(CO)CCP(=O)(O)O)c2n1 (stereo not drawn) | 280 | 200 | 5.6 |  |  |  |
| CCOP(=O)(O)CC[C@H](CO)OCn1cnc2c(O)nc(N)nc21 |  |  | 6.8 |  |  |  |
| Nc1nc2c(ncn2CO[C@@H](CO)CCP(=O)(O)O)c(=O)[nH]1 | 96 | 126 | 1.7 | > 100 | > 100 | > 100 |
| Nc1nc2c(ncn2COC(CO)CO)c(=O)[nH]1 [GANCICLOVIR] | 19 | 29 | 1.7 |  |  |  |
